# T cell modulator = modulators of CD8 T cell-vesicle binding, primary screen, mouse 2C CD8+ T cells, flow cytometry; 2C CD8+ T cell-vesicle binding; active compounds read low; 330,000 compounds, 0.068% hits; response (vesicle binding), % at 7 µM;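 active = response, share of CD8 T cells binding vesicles, and their 90th percentile fluorescence all below set limits, cut at about 80% in these data, passing the limit was not always enough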;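 also: values below 100% mean blocked vesicle binding to the CD8+ T cells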
#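 Incubation: binding step 1.5 h, 37 °C, antibody labelling 20 min, ice; system: murine 2C transgenic CD8+ T lymphocytes; technique: cytometric PE anti-B7-1 and Alexa647 anti-CD8 signals after 1% paraformaldehyde fixation; also added: QL9-charged Drosophila Ld/ICAM-1/B7-1 vesicles; control set: naked versus QL9-loaded vesicles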
# GRIN3A LBD mod = binders of NR3A ligand-binding domain, primary screen, biophysical, differential scanning fluorimetry, uHTS; Tm shift relative to glycine control, % at 25 µM; 340,000 compounds, 2.5% hits; NR3A LBD differential scanning fluorimetry, Tm shift; 0% = protein alone, 100% = glycine-bound protein; AID 1259313, 2017; Glutamate receptor ionotropic, NMDA 3A (GRIN3A) ligand-binding domain;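 active = melting temperature shift of at least 10% of the positive control shift, at one fixed dose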
# JMJD2C inh = inhibitors of GASC-1 histone demethylase, primary screen, biochemical, fluorescence, DELFIA europium; Lysine-specific demethylase 4C (Homo sapiens), Q9H3R0; GST-JMJD2C(1-420) H3K9me3 demethylation; inhibition, % at 2.35 µM; 330,000 compounds, 0.069% hits;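 active = more than half of a compound's replicate wells show inhibition beyond 50%, single wells judged on their own value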;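 also: signal counts dimethyl H3K9 product captured on neutravidin plate; 0% = median of DMSO wells and 100% = 0.3 times that DMSO median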
# Target sequence (Q9H3R0 1-420 limits assumed): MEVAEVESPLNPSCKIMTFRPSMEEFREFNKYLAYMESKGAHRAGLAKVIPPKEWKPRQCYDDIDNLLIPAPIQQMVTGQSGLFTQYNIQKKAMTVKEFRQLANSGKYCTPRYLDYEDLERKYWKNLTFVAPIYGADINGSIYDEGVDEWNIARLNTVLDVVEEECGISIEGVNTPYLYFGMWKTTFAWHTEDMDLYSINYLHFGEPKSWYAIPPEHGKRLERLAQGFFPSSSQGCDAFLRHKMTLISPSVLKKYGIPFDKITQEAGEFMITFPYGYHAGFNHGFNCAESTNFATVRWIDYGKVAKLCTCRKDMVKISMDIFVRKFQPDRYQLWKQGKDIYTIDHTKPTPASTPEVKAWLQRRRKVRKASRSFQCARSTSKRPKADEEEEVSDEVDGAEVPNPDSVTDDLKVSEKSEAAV
# Rtt109 HAT inh = inhibitors of C. albicans Rtt109/Vps75 HAT, primary screen, biochemical, ThioGlo CoA-SH fluorescence, plate reader; purified Rtt109/Vps75, 4 h; Histone acetyltransferase RTT109 (Candida albicans (strain SC5314 / ATCC MYA-2876)), …; AID 540336, 2011; 330,000 compounds, 0.16% hits; inhibition, % at 34.9 µM;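 active = inhibition of at least 50% in every replicate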
# Active calls of the source: *; i = inactive; ? = inconclusive; . = not tested or not shown. This is a sample that favours compounds with a hit; in the whole collection about 2.8% have one here.
SMILES,T cell modulator,GRIN3A LBD mod,JMJD2C inh,Rtt109 HAT inh
COc1ccccc1COCC(O)CN1CCN(S(=O)(=O)c2cccc(F)c2)CC1 (stereo not given),274.7,2.3,-5.7,-1.4
O=C(NC(=S)Nc1ccc(NC(=O)c2cccs2)cc1)c1cc2ccccc2o1,295.8,29.3*,4.1,8.9
CCOc1ccc(-c2nnc3ccc(SCC(=O)Nc4nc5ccc(C)cc5s4)nn23)cc1,264.0,21.5*,-3.8,-13.3
CCCn1nc(C(=O)Nc2cc(S(=O)(=O)Nc3ccc(OC)cc3)ccc2O)c2ccccc2c1=O,281.9,27.1*,-7.1,3.6
O=C(Nc1ccc2c(c1)OCCO2)c1oc2ccccc2c1NC(=O)C1CC1,368.4,-4.3,7.5,-0.7
COc1ccc(NC(=O)CNC(=O)c2cccs2)cc1Cl,383.4,0.1,-7.1,4.4
CCOC(=O)c1c(C)oc2c1c(C=NCCO)c(O)c1ccccc12,.,1.7,0.0,52.5*
CCn1c2ccccc2c2cc(/C=N/NC(=O)c3ccc(O)cc3)ccc21,245.6,38.4*,-25.9,3.6
Cc1ccc(CNCc2cc(Cl)ccc2O)cc1,334.5,-3.7,0.9,0.8
CCNC(=S)NC(=NCc1cccnc1)Nc1nc(C)cc(C)n1,238.8,-1.2,75.8*,-7.7
CCc1nnc(NC(=O)Nc2ccc(Cl)cc2)s1,292.9,-0.9,-11.3,-6.3
COc1ccc(C(=O)NCC(=O)OCC(=O)c2c(C)[nH]c3ccccc23)cc1OC,163.5,0.4,.,-5.9
COc1ccccc1C/C(N)=N/OC(=O)c1cccc([N+](=O)[O-])c1,432.6,0.7,-1.4,-5.3
Cc1cc(Br)ccc1NC(=O)CN(C)C(=O)CN1C(=O)NC(C)(C2CC2)C1=O (stereo not given),405.4,-1.2,-2.2,-0.1
Cc1ccc(NC(=O)C2SC(=Nc3ccccc3)C(C(=O)Nc3ccc(Cl)cc3)=C2N)cc1 (stereo not given),.,16.7*,.,-0.3
CC(=O)c1cccc(NS(=O)(=O)c2ccc(N/C=C\C(=O)c3ccc(C)cc3)cc2)c1,297.7,7.4,-1.3,-4.4
C/C(=N\N=C(/N)SC1CC(=O)N(c2ccccc2)C1=O)c1cccs1 (stereo not given),871.0,-2.3,5.4,5.8
O=[N+]([O-])c1ccc(COc2ccc(-c3[nH]ncc3-c3ccc(Cl)cc3)c(O)c2)cc1,235.7,34.5*,14.8,2.6
Oc1ccccc1C1NN=C(c2ccccc2)S1 (stereo not given),202.2,18.8*,3.5,-1.1
COc1ccc(Nc2nc(-c3ccccc3)nc3ccccc23)cc1,401.5,34.2*,-9.9,20.5
CC(C)CC1NC(=O)c2cc(Cl)ccc2-n2c1nc1cc(F)ccc1c2=O (stereo not given),326.6,.,.,.
O=C(Nc1cccnc1)c1ccc(COc2ccccc2Br)o1,309.8,-40.8,6.0,-0.9
N#C/C(=C/c1ccc(O)c(O)c1)c1nc2ccccc2[nH]1,408.3,19.1*,2.2,16.0
CCCC(C(=O)NCc1ccc(OC)cc1)N(Cc1ccco1)C(=O)c1snc(C(N)=O)c1N (stereo not given),511.3,14.2*,7.4,1.7
O=C(NC(Cc1ccccc1)C(=O)O)/C(=C\c1ccc(Cl)cc1)NC(=O)c1ccccc1 (stereo not given),459.0,-1.8,11.4,-9.5
SMILES,T cell modulator,GRIN3A LBD mod,JMJD2C inh,Rtt109 HAT inh
Cc1ccc2nc(N3C(=O)C(O)=C(C(=O)c4ccc(C)o4)C3c3ccc(O)cc3)sc2c1 (stereo not given),263.4,0.2,1.3,8.5
O=C(Nc1cc(-c2ccccc2)[nH]n1)c1ccc(Cl)cc1,688.9,18.5*,12.6,-4.8
O=C(CSCc1c(Cl)cccc1Cl)NCc1cccnc1,605.2,.,-2.6,4.4
COc1cc2cc(C(=O)N/N=C/c3ccc(F)cc3)[nH]c2cc1OC,335.5,13.1*,-2.4,-2.5
Cc1cccc(-c2nc(Nc3cccc(O)c3)c3ccccc3n2)c1,134.4,32.3*,-29.3,8.9
COc1cccc(-c2nn(C)c3sc(C(=O)NCCCN(C)Cc4ccccc4)cc23)c1,265.9,-2.3,-1.7,17.3
CS(=O)(=O)c1ccccc1C(=O)Nc1ccc(-c2nc3ccccc3[nH]2)cc1,493.7,-6.1,-27.4,7.8
O=C(Nc1ccon1)c1cc2c(s1)CCCC2,265.1,6.4,-7.5,4.5
CCn1c(=O)c(=O)[nH]c2c(=O)oc3ccc(S(=O)(=O)Nc4ccccc4)cc3c21,869.6,16.3*,4.5,1.2
COc1ccc(OC)c(S(=O)(=O)N2CCC(C(=O)NCc3ccncc3)CC2)c1,385.8,1.0,9.8,4.6
Cc1nc(-c2ccc(F)cc2)c(CC(=O)N(C)CC(=O)Nc2ccc(Br)cc2C)s1,327.1,4.8,6.7,-8.3
CN(Cc1c(C(=O)N/N=C/c2cccs2)nnn1-c1nonc1N)c1ccccc1,130.1,16.2*,-0.2,3.9
CC(=O)Nc1ccc(-c2csc(Nc3ccccn3)n2)cc1,252.5,29.9*,2.5,2.5
NC(=O)c1cc(-c2csc(NCCc3ccccc3)n2)ccc1O,197.6,10.3*,-2.3,2.8
CCCC1(CC)C(=O)NC(=O)N=C1N (stereo not given),.,-1.6,.,0.9
Cc1cc(C(=O)N/N=C/c2c[nH]c3ccccc23)c(C)o1,177.9,8.0,4.3,-1.7
CN(C)CCCN(C(=O)CCOc1ccccc1)c1nc2c(F)cccc2s1,.,-0.1,0.0,98.4*
CCOC(=O)[C@H]1[C@H]2COc3ccc(Br)cc3[C@H]2N2C(=O)CN(Cc3ccc(C)cc3)C(=O)[C@@]12C,.,0.2,.,3.3
COc1ccc(Br)cc1CNC(=O)CCN1C(=O)COc2ccccc21,254.4,22.5*,31.7,-3.8
CCN(C(=O)c1cccc(NC(=O)c2ccccc2)c1)C1CCCCC1,323.8,1.5,7.7,11.4
C=CCc1cccc(/C=N/NC(=O)CCC(=O)Nc2ccc(C)cc2)c1O,232.9,14.1*,5.5,-6.9
COc1ccc(NC(=O)NC2CCCCCCC2)cc1,69.1*,3.3,10.1,-2.1
COc1cc(OC)cc(-c2c(-c3ccc(F)cc3)c3cc(-c4cnc(OC)nc4)ccc3n2C)c1,413.4,0.7,1.6,-9.7
COc1ccc(-c2csc(Nc3cc(C)ccn3)n2)cc1C,134.8,7.5,-3.3,1.3
O=C(Nc1ccc2nn(-c3ccccc3)nc2c1)c1ccc2c(c1)OCCO2,131.5,20.8*,8.5,-13.2
N#C/C(C(=O)Nc1ccc(Cl)cc1)=C(/S)Nc1ccccc1,42.4,32.5*,-18.3,?
O=C(N/N=C/c1ccccc1O)c1ccc2c(c1)OCO2,162.2,.,-14.5,-1.5
Cn1c(O)c(/C=N/NC(=O)c2cc3ccccc3cc2O)c2ccccc21,273.9,21.3*,10.7,-7.1
N/C(=N\S(=O)(=O)c1cc(C(F)(F)F)cc(C(F)(F)F)c1)c1ccncc1,332.5,14.5*,-2.6,-3.7
Cc1ccc(NC(=O)CC2C(=O)N(Cc3ccccc3)C(=S)N2NC(=O)c2ccccc2)c(C)c1 (stereo not given),198.9,10.6*,-0.8,23.2

# Screening data: PubChem BioAssay, several laboratories
